Values after ≈ are worked out from the molar mass of the structure shown.
Key:
Assay type in all cases: functional
[1] = Antifungal activity against Physalospora pyricola assessed as inhibition of mycelia elongation rate at 50 ppm after 48 hrs relative to control; conditions: Botryosphaeria berengeriana
Procedure, shortened: (§1)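 This was a mycelial growth assay on potato glucose agar. Samples were dissolved in DMF at 500 mg/L (stock), and 1 part solution was mixed with 9 parts thawed medium at 50 °C before plating. Solidified plates were inoculated with a 4 mm mycelium disk, inverted and incubated at 28 °C for 48 h. Medium without sample served as blank. Mycelial elongation radius was measured, in triplicate.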

Bacillus spizizenii = assay: Antibacterial activity against Bacillus subtilis ATCC 6633 assessed as growth inhibition after 24 hrs by two-fold serial dilution method; conditions: ATCC 6633, 24 h
Procedure, shortened: (§2)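 MICs were determined by two-fold serial dilution in nutrient broth, following CLSI. The inoculum came from 24 h bacterial cultures on nutrient agar at 37 ± 1 °C and was adjusted in sterile saline to 1×10⁴–10⁵ CFU/mL. Tubes were incubated at 37 ± 1 °C. MIC was read visually after 24 h, with kanamycin as the reference standard.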

Rhizoctonia solani = assay: Antifungal activity against Rhizoctonia solani assessed as inhibition of mycelia elongation rate at 50 ppm after 48 hrs relative to control; procedure, shortened: as §1
Escherichia coli = assay: Antibacterial activity against Escherichia coli ATCC 35218 assessed as growth inhibition after 24 hrs by two-fold serial dilution method; conditions: ATCC 35218, 24 h; procedure, shortened: as §2
Staphylococcus aureus = assay: Antibacterial activity against Staphylococcus aureus ATCC 6538 assessed as growth inhibition after 24 hrs by two-fold serial dilution method; conditions: ATCC 6538, 24 h; procedure, shortened: as §2
Pseudomonas fluorescens = assay: Antibacterial activity against Pseudomonas fluorescens ATCC 13525 assessed as growth inhibition after 24 hrs by two-fold serial dilution method; conditions: ATCC 13525, 24 h; procedure, shortened: as §2
[2] = Antifungal activity against Gibberella saubinettii assessed as inhibition of mycelia elongation rate at 50 ppm after 48 hrs relative to control; conditions: Fusarium graminearum
Procedure, shortened: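 Poisoned-agar mycelial growth test: sample dissolved in DMF at 500 mg/L, 1 mL mixed into 9 mL thawed potato glucose agar at 50 °C and poured into plates. A 4 mm mycelium disk was placed on each plate, inverted, incubated 28 °C for 48 h. Mycelial elongation radius (mm) measured against a sample-free medium blank; three replicates.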

Fusarium oxysporum = assay: Antifungal activity against Fusarium oxysporum assessed as inhibition of mycelia elongation rate at 50 ppm after 48 hrs relative to control; procedure, shortened: as §1
Cercospora beticola = assay: Antifungal activity against Cercospora beticola assessed as inhibition of mycelia elongation rate at 50 ppm after 48 hrs relative to control; procedure, shortened: as §1

Structure (SMILES)	inhibition [1]	MIC (Bacillus spizizenii)	inhibition at 50 ppm (Rhizoctonia solani)	MIC (Escherichia coli)	MIC (Staphylococcus aureus)	MIC (Pseudomonas fluorescens)	inhibition [2]	inhibition at 50 ppm (Fusarium oxysporum)	inhibition at 50 ppm (Cercospora beticola)
Cc1cc(C)n2nc(SCc3nnc(SCc4ccc(Br)cc4F)s3)nc2n1	82%	50 µg/mL (≈ 101 µM)	75%	6.25 µg/mL (≈ 12.6 µM)	> 100 µg/mL	12.5 µg/mL (≈ 25.1 µM)	35%	38%	62%
Cc1cc(C)n2nc(SCc3nnc(SCc4ccccc4Cl)s3)nc2n1	77%	> 100 µg/mL	61%	12.5 µg/mL (≈ 28.7 µM)	> 100 µg/mL	100 µg/mL (≈ 230 µM)	45%	40%	43%
Cc1cc(C)n2nc(SCc3nnc(SCc4ccc(F)cc4F)s3)nc2n1	86%	25 µg/mL (≈ 57.3 µM)	79%	3.13 µg/mL (≈ 7.17 µM)	25 µg/mL (≈ 57.3 µM)	12.5 µg/mL (≈ 28.6 µM)	64%	56%	64%
Cc1cc(C)n2nc(SCc3nnc(SCc4cccc(Br)c4)s3)nc2n1	58%	12.5 µg/mL (≈ 26.1 µM)	67%	50 µg/mL (≈ 104 µM)	> 100 µg/mL	50 µg/mL (≈ 104 µM)	47%	56%	77%
NC[C@H]1O[C@H](O[C@H]2[C@H](O)[C@@H](O[C@H]3O[C@H](CO)[C@@H](O)[C@H](N)[C@H]3O)[C@H](N)C[C@@H]2N)[C@H](O)[C@@H](O)[C@@H]1O [KANAMYCIN]	–	0.78 µg/mL (≈ 1.61 µM)	–	1.56 µg/mL (≈ 3.22 µM)	3.13 µg/mL (≈ 6.46 µM)	3.13 µg/mL (≈ 6.46 µM)	–	–	–
Cc1cc(C)n2nc(SCc3nnc(SCc4cccc(F)c4)s3)nc2n1	71%	> 100 µg/mL	60%	12.5 µg/mL (≈ 29.9 µM)	> 100 µg/mL	50 µg/mL (≈ 119 µM)	17%	45%	41%
Cc1cc(C)n2nc(SCc3nnc(SCc4cccc([N+](=O)[O-])c4)s3)nc2n1	63%	25 µg/mL (≈ 56.1 µM)	64%	25 µg/mL (≈ 56.1 µM)	25 µg/mL (≈ 56.1 µM)	25 µg/mL (≈ 56.1 µM)	64%	28%	70%
Cc1ccc(CSc2nnc(CSc3nc4nc(C)cc(C)n4n3)s2)c([N+](=O)[O-])c1	78%	25 µg/mL (≈ 54.4 µM)	80%	12.5 µg/mL (≈ 27.2 µM)	25 µg/mL (≈ 54.4 µM)	1.56 µg/mL (≈ 3.39 µM)	66%	54%	64%
Cc1cc(C)n2nc(SCc3nnc(SCc4ccc(Br)cc4)s3)nc2n1	76%	> 100 µg/mL	51%	12.5 µg/mL (≈ 26.1 µM)	> 100 µg/mL	100 µg/mL (≈ 209 µM)	25%	62%	43%
Cc1cc(C)n2nc(SCc3nnc(SCc4ccc(C)c([N+](=O)[O-])c4)s3)nc2n1	68%	12.5 µg/mL (≈ 27.2 µM)	89%	25 µg/mL (≈ 54.4 µM)	> 100 µg/mL	12.5 µg/mL (≈ 27.2 µM)	41%	40%	78%
Cc1cc(C)n2nc(SCc3nnc(SCc4ccccc4Br)s3)nc2n1	75%	> 100 µg/mL	63%	12.5 µg/mL (≈ 26.1 µM)	> 100 µg/mL	25 µg/mL (≈ 52.1 µM)	44%	40%	45%
Cc1cc(C)n2nc(SCc3nnc(SCc4c(F)cccc4F)s3)nc2n1	73%	50 µg/mL (≈ 115 µM)	83%	12.5 µg/mL (≈ 28.6 µM)	> 100 µg/mL	6.25 µg/mL (≈ 14.3 µM)	33%	36%	60%

From ChEMBL document CHEMBL2384957, “Synthesis and antimicrobical evaluation of a novel class of 1,3,4-thiadiazole: derivatives bearing 1,2,4-triazolo[1,5-a]pyrimidine moiety” (2013)
